{"source": "PubChem BioAssay AID624017", "about": "(Broad Institute, 2012)", "system": "ldlA[mSR-BI] cells, [3H]cholesterol efflux to HDL", "experiment": "free cholesterol efflux blockade in ldlA[mSR-BI] cells – [3H]cholesterol, powder samples, set 2, mechanism study for SR-BI HDL uptake inhibitor project, dose response (AID 624017)", "method_in_brief": "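System: [3H]cholesterol-loaded ldlA[mSR-BI] cells. Buffer or medium: assay medium with 0.5% FAF-BSA, 25 mM HEPES pH 7.4. Dosing: compound in 0.5% DMSO final. Timing: 2-day label, 24 h equilibration, 1 h compound pretreatment, 2 h efflux. Signal: liquid scintillation counting of [3H] in medium and Triton lysate.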", "note": "pIC50: −log10 of the molar value.", "data": [{"smiles": "CC(C)NC(=O)Nc1ccc2c(c1)C(=O)N([C@H](C)CO)C[C@@H](C)[C@H](CN(C)S(=O)(=O)c1ccc(Cl)cc1)O2", "values": [{"measurement": "pIC50", "result": 6.60}]}]}
